Results on five compounds are retold here after ChEMBL document CHEMBL3425441 (J Med Chem, 2015).

For orientation: IC50 means the concentration that inhibits the measured activity by half. By Kd is commonly meant a measure of binding affinity in units of concentration. By bioavailability is commonly meant the share of a dose that reaches the circulation, judged against a reference dose that is usually intravenous. Low readings indicate little systemic uptake, high ones much systemic uptake. The AUC is concentration integrated over time. A low value points to less exposure.

In one data set the test system is EL4. Put plainly: Cytotoxicity against mouse EL4 cells assessed as cell death after 72 hrs by sulforhodamine B assay. Conditions: EL4, 72 h; call rule not given here. The class given is functional, cell-based. Put shortly:
(§1)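 Jurkat plated at 25,000 cells/well; GL-1 and EL4 at 15,000 cells/well. Nine half-log doses, 0.01–100 µM, in triplicate. SRB staining after TCA fixation, absorbance 510 nm. Percent death normalized to a positive death control (100%) and DMSO (0%). Logistic fit gives IC50, mean of three experiments ± s.e.m.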
Background: In SRB staining, fixed cells bind dye roughly in proportion to their protein.

Data set [1] can be described thus: Metal chelating activity of the compound assessed as zinc complex formation after 5 mins by EGTA fluorescence titration Assay. The format is physicochemical.
The nature of data set [2]: Cytotoxicity against dog GL1 cells assessed as cell death after 72 hrs by sulforhodamine B assay. The class given is functional, cell-based. Conditions: Canis lupus familiaris. An outline of the steps:
as §1

The nature of data set [3]: Oral bioavailability in C57/BL6 mouse at 25 mg/kg by LC/MS/MS analysis. The class given is ADME, organism-based. Conditions: in vivo.
The test system of data set [4] is U-937. Put plainly: Induction of apoptosis in human U937 cells assessed as early apoptotic cells at 50 uM after 12 hrs by annexin V-FITC/propidium iodide staining-based flow cytometric analysis (reference value: 2%). The class given is functional. (In general: A flow cytometer gives signals particle by particle.)
For data set [5], the system named is U-937. The data set can be described thus: Induction of apoptosis in human U937 cells assessed as viable cells at 50 uM after 12 hrs by annexin V-FITC/propidium iodide staining-based flow cytometric analysis (reference value: 96%). The class given is functional. Conditions: U-937, 12 h, read-out: Activity.
The nature of data set [6]: AUC in C57/BL6 mouse at 25 mg/kg, iv by LC/MS/MS analysis. The format is ADME, organism-based. Also on record: dose 25 mg/kg, route intravenous. Conditions: plasma.
A short description of data set [7]: AUC in C57/BL6 mouse at 25 mg/kg, po by LC/MS/MS analysis. The class given is ADME, organism-based. Further details: dose 25 mg/kg, route oral. Conditions: plasma.
Data set [8] can be described thus: Cytotoxicity against human U937 cells assessed as cell death after 72 hrs by sulforhodamine B assay. Conditions: U-937, 72 h.
The nature of data set [9]: Metabolic stability in rat liver microsomes at 10 uM after 3 hrs by LC/MS analysis. The class given is ADME. Conditions: read-out: Stability.
Data set [10] concerns Mus musculus. Put plainly: Toxicity in C57BL/6 mouse at 200 mg/kg, ip measured over 24 hrs. Conditions: in vivo. The format is organism-based. Further details: dose 200 mg/kg, route intraperitoneal. Put shortly: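 Tolerability: C57BL/6 mice aged 8-10 weeks, n = 3 per cohort, given a single 200 mg/kg i.p. dose formulated at 5 mg/mL in 200 mg/mL HPβCD, pH 5.5. Signs classed as excitatory or depressive and graded mild to severe.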

In data set [11] the test system is U-937. Put plainly: Induction of apoptosis in human U937 cells assessed as necrotic cells at 50 uM after 12 hrs by annexin V-FITC/propidium iodide staining-based flow cytometric analysis relative to control. The class given is functional.
In another data set the test system is Jurkat. Put plainly: Cytotoxicity against human Jurkat cells assessed as cell death after 72 hrs by sulforhodamine B assay. The class given is functional, cell-based. An outline of the steps:
as §1

Data set [12] has as its system Serum. The data set can be described thus: Drug uptake in C57/BL6 mouse serum at 25 mg/kg, iv measured after 5 to 6 hrs by LC/MS/MS analysis. The class given is ADME, organism-based. Also on record: dose 25 mg/kg, route intravenous. Conditions: in vivo. An outline of the steps:
(§2)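 Mouse PK: C57/BL6 mice, n = 2 per cohort per time point, 25 mg/kg given by tail vein injection or oral gavage; formulated at 5 mg/mL in 200 mg/mL HPβCD, pH 5.5. Mice sacrificed at set times, blood collected, EDTA plasma frozen at -80°C. Levels measured by LC/MS/MS (Polar-RP column, formic acid/methanol gradient, negative ESI) against an internal standard.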

Data set [13] is described as follows: Cytotoxicity against dog OSW cells assessed as cell death after 72 hrs by sulforhodamine B assay. Conditions: Canis lupus familiaris. The class given is functional, cell-based.
Data set [14] is described as follows: Elimination half life in dog at 1 mg/kg, iv. The format is ADME, organism-based, Canis lupus familiaris. Also on record: dose 1 mg/kg, route intravenous. Conditions: in vivo, read-out: beta t1/2 (converted).
Another data set concerns Liver microsome. The data set can be described thus: Drug metabolism in rat liver microsomes assessed as formation of N-dealkylated, dihydroxylated and multiple monooxygenated products at 10 uM after 3 hrs by LC/MS analysis. The format is ADME.
Data set [15] addresses T1, Caspase-3/Caspase-7 (Homo sapiens) (UniProt P42574+P55210). The data set can be described thus: Activation of Caspase 3/7 in human U937 cells assessed as cleavage of Ac-DEVD-AFC at 30 uM after 16 hrs by fluorescence assay relative to control. The format is cell-based. Conditions: U-937.
Data set [16] relates to U-937. The data set can be described thus: Induction of apoptosis in human U937 cells assessed as late apoptotic cells at 50 uM after 12 hrs by annexin V-FITC/propidium iodide staining-based flow cytometric analysis (reference value: 2%). The class given is functional.
Data set [17] deals with Mus musculus. Put plainly: Elimination half life in C57/BL6 mouse at 25 mg/kg, iv and po by LC/MS/MS analysis. The format is ADME, organism-based. Also on record: dose 25 mg/kg, route oral. Conditions: in vivo.
Data set [18] has as its system Serum. Put plainly: Drug uptake in C57/BL6 mouse serum at 25 mg/kg, iv measured after 8 hrs by LC/MS/MS analysis. The format is ADME, organism-based. Also on record: dose 25 mg/kg, route intravenous. Conditions: in vivo. An outline of the steps:
as §2

The target in data set [19] is T1, Caspase-3/Caspase-7 (Homo sapiens). The data set can be described thus: Activation of Caspase 3/7 in human U937 cells assessed as cleavage of Ac-DEVD-AFC at 1 uM after 16 hrs by fluorescence assay relative to control. The format is cell-based. Conditions: U-937. An outline of the steps: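 U-937 cells, 50,000/well in phenol red-free RPMI-1640 with 10% FBS, preincubated 15 h at 37°C. Compound added from a 3x solution in media and tested in six wells. Lysis/caspase buffer contains 20 µM Ac-DEVD-AFC. […] 16 h slopes normalized to 0 h (0%) and staurosporine 16 h (100%).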

T1 sequence (P42574 whole entry, looked up): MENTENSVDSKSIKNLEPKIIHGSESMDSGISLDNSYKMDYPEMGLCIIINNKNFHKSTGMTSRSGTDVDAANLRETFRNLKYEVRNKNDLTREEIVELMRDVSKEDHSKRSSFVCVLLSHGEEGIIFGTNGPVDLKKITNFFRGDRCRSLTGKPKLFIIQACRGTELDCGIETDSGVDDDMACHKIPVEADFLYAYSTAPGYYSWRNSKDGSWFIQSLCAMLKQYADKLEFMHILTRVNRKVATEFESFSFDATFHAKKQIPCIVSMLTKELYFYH
T1 sequence (P55210 whole entry, looked up): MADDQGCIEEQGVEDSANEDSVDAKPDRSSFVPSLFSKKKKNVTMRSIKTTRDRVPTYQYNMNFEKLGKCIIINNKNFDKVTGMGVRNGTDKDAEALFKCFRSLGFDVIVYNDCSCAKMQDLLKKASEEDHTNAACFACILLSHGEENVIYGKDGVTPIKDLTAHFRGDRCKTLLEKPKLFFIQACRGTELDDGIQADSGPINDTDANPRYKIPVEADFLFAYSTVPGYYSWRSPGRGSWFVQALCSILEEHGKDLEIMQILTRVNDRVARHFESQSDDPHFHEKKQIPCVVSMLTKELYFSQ

Turning to `C=CCc1cccc(/C=N/NC(=O)CN2CCN(Cc3ccccc3)CC2)c1O` [PAC-1], the IC50 in the data set with EL4 was found to be 6.5 µM; in data set [2], 3 µM; in data set [8] it was 10.2 µM; in the data set with Jurkat it was 4.4 µM; in data set [13], 10 µM. Also, the Kd in [1] was 0.00128 µM. The bioavailability in data set [3] amounted to 15.1%. In addition, the Activity in the data set on U-937 [4] was 22%; with Mus musculus [10], “Toxic”; in the data set with U-937 [11], 5%; in data set [15], 87%; in the data set with U-937 [16], 19%. Further, the viability at 50 µM in the data set with U-937 [5] amounted to 54%. The results for the AUC in [6] and in [7] were 3510 ng·h/mL and 527 ng·h/mL, respectively. Besides, the remaining at 3 h, 10 µM in [9] turned out to be 38%. The Drug uptake result with Serum [12] is “Not Active”. The half-life in [14] was 2.1 h. Also, the Drug metabolism result in the data set on Liver microsome is given as “metabolite_detected”. In the data set with Mus musculus [17], the “beta t1/2” value was 0.41 h.

As for `C=CCc1cccc(/C=N/NC(=O)CN2CCN(Cc3ccc(S(N)(=O)=O)cc3)CC2)c1O`, in data set [9], the remaining at 3 h, 10 µM turned out to be 84%. For the same compound, the Drug uptake entry in the data set with Serum [12] was “Not Active”.

Consider `C=CCc1cc(F)cc(/C=N/NC(=O)CN2CCN(C(=O)c3ccccc3)CC2)c1O`, for which the IC50 came out at 7.3 µM with EL4; 3.4 µM in [2]; 8.6 µM in [8]; 4.1 µM with Jurkat; 10 µM in data set [13]. In addition, the Kd in data set [1] came to 0.00107 µM. Moreover, the bioavailability in data set [3] stood at 8.5%. For the same compound, the Drug uptake entry in the data set on Serum [18] is “Active”. The Activity was 20% in the data set on U-937 [4]; “Non-toxic” in the data set with Mus musculus [10]; 7% in the data set on U-937 [11]; 67% in data set [15]; 19% with U-937 [16]. Also, the viability at 50 µM with U-937 [5] came out at 54%. Moreover, the area under the curve (AUC) is 4850 ng·h/mL in data set [6] and 428 ng·h/mL in data set [7]. In addition, in [9], the remaining at 3 h, 10 µM amounted to 93%. Further, the “beta t1/2” value in the data set with Mus musculus [17] worked out at 2.008 h.

`C=CCc1cccc(/C=N/NC(=O)CN2CCN(C(=O)c3ccc(F)cc3)CC2)c1O`: the IC50 in the data set with EL4 is 6.5 µM; in data set [2], 3 µM; in data set [8], 10.2 µM; in the data set on Jurkat it was 4 µM; in data set [13], 9.3 µM. Also, the equilibrium dissociation constant (Kd) in data set [1] was found to be 0.00146 µM. The same compound showed a bioavailability in [3] of 25.6%. For the same compound, the Drug uptake result in the data set with Serum [18] was “Active”. Also, the Activity in the data set on U-937 [4] was 27%; in the data set with Mus musculus [10], “Non-toxic”; in the data set with U-937 [11], 2%; in [15], 64%; in the data set on U-937 [16] it was 22%. Further, the viability at 50 µM with U-937 [5] turned out to be 49%. Besides, the AUC in data set [6] is 6040 ng·h/mL; in [7], 1540 ng·h/mL. In addition, the remaining at 3 h, 10 µM in data set [9] was found to be 86%. For the same compound, in the data set with Mus musculus [17], the “beta t1/2” value was 1.49 h.

For the compound `CN[C@@H]1C[C@H]2O[C@@](C)([C@@H]1OC)n1c3ccccc3c3c4c(c5c6ccccc6n2c5c31)C(=O)NC4`, the Activity in data set [19] stood at 100%.
